ChEMBL document CHEMBL3621084, “Discovery of 2-Pyridinone Aminals: A Prodrug Strategy to Advance a Second Generation of HIV-1 Integrase Strand Transfer Inhibitors” (J Med Chem, 2015)
≈ marks a conversion by molar mass, not a printed value.

What was measured:
[1] = Solubility in FaSSiF at pH 6.5 at room temperature incubated for 4 hrs; assay type: physicochemical
[2] = AUC (0 to infinity) in beagle dog at 2 mg/kg, po by LC-MS/MS method; assay type: ADME, organism-based, Canis lupus familiaris; design: dose 2 mg/kg, route oral, time infinity; conditions: beagle, in vivo
[3] = Stability in SGF at pH 1.8 at 37 °C incubated for 4 hrs
[4] = Stability in FaSSiF at pH 6.5 at 37 °C incubated for 4 hrs
[5] = test system: Human immunodeficiency virus 1; assay: Antiviral activity against HIV1 infected in human MT4 cells expressing GFP incubated for 48 to 72 hrs in absence of 50% normal human serum by multiple round viral replication kinetics assay; assay type: functional
Canis familiaris [6] = assay: (§1) AUC (0 to infinity) in beagle dog assessed as (1R,2R,5S)-8'-(3-chloro-4-fluorobenzyl)-6'-hydroxy-2'-((S)-2-hydroxypropyl)-9',10'-dihydro-1'H-spiro[bicyclo[3.1.0]hexane-2,3'-imidazo[5,1-a][2,6]naphthyridine]-1',5',7'(2'H,8'H)-trione level at 10 mg/kg, po by LC-MS/MS method; assay type: ADME, organism-based, Canis lupus familiaris; design: dose 10 mg/kg, time infinity, route oral; conditions: in vivo
Summary of the method: (§2)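 Oral rising-dose studies were run in beagle dogs with prodrugs, at doses normalized to account for the promoiety so that they give the actual parent dose administered. The read-out was plasma exposure (AUC) of the parent compound.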

[7] = Permeability in MDCK2 cells at 1 uM incubated for 3 hrs by LC-MS/MS method; assay type: ADME, cell-based, Canis lupus familiaris, MDCK-II; conditions: dog, MDCK; read-out: permeability
[8] = AUC (0 to infinity) in portal vein of portal vein-cannulated beagle dog at 10 mg/kg, po by LC-MS/MS method; assay type: ADME, organism-based, Canis lupus familiaris; design: dose 10 mg/kg, time infinity, route oral
Summary of the method: (§3)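 Portal vein-cannulated dogs received the prodrugs orally at doses normalized to 10 mg/kg of the parent molecule. Prodrug and parent concentrations were determined in plasma collected from the portal and jugular veins, and AUC was derived for each analyte at each site.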

[9] = Permeability in LLC-PK1 cells at 1 uM incubated for 3 hrs by LC-MS/MS method; assay type: ADME, cell-based, Sus scrofa; conditions: pig, read-out: permeability
[10] = AUC (0 to infinity) in jugular vein of portal vein-cannulated beagle dog at 10 mg/kg, po by LC-MS/MS method; assay type: ADME, organism-based, Canis lupus familiaris; design: dose 10 mg/kg, time infinity, route oral; summary of the method: as §3
[11] = as §1, with “infinity) in portal vein of portal vein-cannulated beagle dog” for “infinity) in beagle dog”; assay type: ADME, organism-based, Canis lupus familiaris; design: dose 10 mg/kg, route oral, time infinity; conditions: in vivo; summary of the method: as §3
[12] = AUC (0 to infinity) in jugular vein of portal vein-cannulated beagle dog assessed as (1R,2R,5S)-8'-(3-chloro-4-fluorobenzyl)-6'-hydroxy-2'-((S)-2-hydroxypropyl)-9',10'-dihydro-1'H-spiro[bicyclo[3.1.0]hexane-2,3'-imidazo[5,1-a][2,6]naphthyridine]-1',5',7'(2'H,8'H)-trione level at 10 mg/kg, po by LC-MS/MS method; assay type: ADME, organism-based, Canis lupus familiaris; design: dose 10 mg/kg, route oral, time infinity; conditions: in vivo; summary of the method: as §3
Canis familiaris [13] = assay: AUC (0 to infinity) in beagle dog assessed as (1R,2R,5S)-8'-(3-chloro-4-fluorobenzyl)-6'-hydroxy-2'-((S)-2-hydroxypropyl)-9',10'-dihydro-1'H-spiro[bicyclo[3.1.0]hexane-2,3'-imidazo[5,1-a][2,6]naphthyridine]-1',5',7'(2'H,8'H)-trione level at 2 mg/kg, po by LC-MS/MS method; assay type: ADME, organism-based, Canis lupus familiaris; design: dose 2 mg/kg, time infinity, route oral; conditions: in vivo; summary of the method: as §2
[14] = (§4) AUC (0 to infinity) in jugular vein of portal vein-cannulated beagle dog assessed as (1R,2S,5R)-8'-(3-chloro-4-fluorobenzyl)-6'-hydroxy-1-(hydroxymethyl)-2'-methyl-9',10'-dihydro-1'H-spiro[bicyclo[3.1.0]hexane-2,3'-imidazo[5,1-a][2,6]naphthyridine]-1',5',7'(2'H,8'H)-trione level at 10 mg/kg, po by LC-MS/MS method; assay type: ADME, organism-based, Canis lupus familiaris; design: dose 10 mg/kg, time infinity, route oral; conditions: in vivo; summary of the method: as §3
Canis familiaris [15] = assay: AUC (0 to infinity) in beagle dog assessed as c(1R,2S,5R)-8'-(3-chloro-4-fluorobenzyl)-6'-hydroxy-1-(hydroxymethyl)-2'-methyl-9',10'-dihydro-1'H-spiro[bicyclo[3.1.0]hexane-2,3'-imidazo[5,1-a][2,6]naphthyridine]-1',5',7'(2'H,8'H)-trione evel at 2 mg/kg, po by LC-MS/MS method; assay type: ADME, organism-based, Canis lupus familiaris; design: dose 2 mg/kg, route oral, time infinity; conditions: in vivo; summary of the method: as §2
Canis familiaris [16] = assay: AUC (0 to infinity) in beagle dog assessed as (1R,2S,5R)-8'-(3-chloro-4-fluorobenzyl)-6'-hydroxy-1-(hydroxymethyl)-2'-methyl-9',10'-dihydro-1'H-spiro[bicyclo[3.1.0]hexane-2,3'-imidazo[5,1-a][2,6]naphthyridine]-1',5',7'(2'H,8'H)-trione level at 30 mg/kg, po by LC-MS/MS method; assay type: ADME, organism-based, Canis lupus familiaris; design: dose 30 mg/kg, route oral, time infinity; conditions: in vivo; summary of the method: as §2
[17] = as §4, with “portal” for “jugular”; assay type: ADME, organism-based, Canis lupus familiaris; design: dose 10 mg/kg, route oral, time infinity; conditions: in vivo; summary of the method: as §3
Canis familiaris [18] = assay: AUC (0 to infinity) in beagle dog assessed as (1R,2R,5S)-8'-(3-chloro-4-fluorobenzyl)-6'-hydroxy-2'-((S)-2-hydroxypropyl)-9',10'-dihydro-1'H-spiro[bicyclo[3.1.0]hexane-2,3'-imidazo[5,1-a][2,6]naphthyridine]-1',5',7'(2'H,8'H)-trione level at 100 mg/kg, po by LC-MS/MS method; assay type: ADME, organism-based, Canis lupus familiaris; design: dose 100 mg/kg, time infinity, route oral; conditions: in vivo; summary of the method: as §2

Row | SMILES | solubility at 4 h [1] [µg/mL] | AUC(0-inf) [2] [µM·h] | remaining at 4 h [3] [%] | remaining at 4 h [4] [%] | AUC (Canis familiaris [6]) [µM·h] | Papp at 3 h, 1 µM [7] [×10⁻⁶ cm/s] | AUC(0-inf) [8] [µM·h] | Papp at 3 h, 1 µM [9] [×10⁻⁶ cm/s] | AUC(0-inf) [10] [µM·h] | AUC [11] [µM·h] | AUC [12] [µM·h] | AUC (Canis familiaris [13]) [µM·h] | AUC [14] [µM·h] | AUC (Canis familiaris [15]) [µM·h] | AUC (Canis familiaris [16]) [µM·h] | AUC [17] [µM·h] | AUC (Canis familiaris [18]) [µM·h] | IP [5] [nM]
1 | CC(C)OC(=O)OCOc1c2c(c3n(c1=O)[C@@]1(CC[C@H]4C[C@H]41)N(C[C@H](C)O)C3=O)CCN(Cc1ccc(F)c(Cl)c1)C2=O | 250 (≈ 404 µM) | – | > 98 | > 98 | 128 | 23.5 | 1.12 | 26.7 | 0.034 | 23.9 | 33.9 | 23 | – | – | – | – | – | 178
2 | CC(C)OC(=O)OCOc1c2c(c3n(c1=O)[C@]1(CC[C@@H]4C[C@@]41CO)N(C)C3=O)CCN(Cc1ccc(F)c(Cl)c1)C2=O | 500 (≈ 828 µM) | – | > 98 | > 98 | – | 19.7 | 2.55 | 26.5 | 0.037 | – | – | – | 30.4 | 5 | 284 | 27.3 | – | 16
3 | CC(C)OC(=O)OCOc1c2c(c3n(c1=O)[C@@]1(CC[C@H]4C[C@H]41)N(C[C@H](C)OP(=O)(O)O)C3=O)CCN(Cc1ccc(F)c(Cl)c1)C2=O | > 2000 | – | > 98 | > 98 | – | – | – | – | – | – | – | – | – | – | – | – | 570 | >4200

Further lines, with some results ahead:

Row | solubility at 4 h [1] [µg/mL] | AUC(0-inf) [2] [µM·h] | remaining at 4 h [3] [%] | remaining at 4 h [4] [%] | AUC (Canis familiaris [6]) [µM·h] | Papp at 3 h, 1 µM [7] [×10⁻⁶ cm/s] | AUC(0-inf) [8] [µM·h] | Papp at 3 h, 1 µM [9] [×10⁻⁶ cm/s] | AUC(0-inf) [10] [µM·h] | AUC [11] [µM·h] | AUC [12] [µM·h] | AUC (Canis familiaris [13]) [µM·h] | AUC [14] [µM·h] | AUC (Canis familiaris [15]) [µM·h] | AUC (Canis familiaris [16]) [µM·h] | AUC [17] [µM·h] | AUC (Canis familiaris [18]) [µM·h] | SMILES | IP [5] [nM]
4 | 2300 (≈ 3950 µM) | 6.8 | > 98 | > 98 | – | – | – | – | – | – | – | – | – | – | – | – | – | C[C@@H](CN1C(=O)c2c3c(c(O)c(=O)n2[C@@]12CC[C@H]1C[C@H]12)C(=O)N(Cc1ccc(F)c(Cl)c1)CC3)OP(=O)(O)O | 1580
5 | > 2000 | 6.8 | 90 | 90 | – | – | – | – | – | – | – | – | – | – | – | – | – | C[C@@H](CN1C(=O)c2c3c(c(O)c(=O)n2[C@@]12CC[C@H]1C[C@H]12)C(=O)N(Cc1ccc(F)c(Cl)c1)CC3)OC(=O)[C@@H](N)CCCCN | 40
